Activity calls are given as the source filed them. The calls are words filed in the database; no cut-off is given here.
Assays:
[1] = tested on: Mus musculus; assay: Antitumor activity against mouse Ehrlich Ascitic tumor xenografted in BALB/c mouse assessed as reduction of tumor volume in paw at 10 mg/kg, ip administered every 3 days for 15 days measured on day 9 by plethysmograph analysis; type: functional, organism-based; design: dose 10 mg/kg
[2] = tested on: NCI-H460; assay: Antitumor activity against human NCI-H460 cells by SRB colorimetric assay; type: functional, cell-based
How it was run: (§1)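 NCI sulforhodamine B colorimetric growth assay in 96-well plates. Each compound tested at four concentrations in 10-fold dilutions. Doxorubicin as positive control. IC50 taken from concentration–response curves as the concentration giving 50% reduction in cell growth versus untreated control cells.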

[3] = tested on: K562; assay: Antitumor activity against human K562 cells by SRB colorimetric assay; type: functional, cell-based; how it was run: as §1
[4] = tested on: OVCAR; assay: Antitumor activity against human OVCAR cells by SRB colorimetric assay; type: functional, cell-based; how it was run: as §1
[5] = tested on: UACC-62; assay: Antitumor activity against human UACC62 cells by SRB colorimetric assay; type: functional, cell-based; how it was run: as §1
[6] = Antitumor activity against human PCO3 cells by SRB colorimetric assay; type: functional, cell-based; how it was run: as §1
[7] = tested on: HT-29; assay: Antitumor activity against human HT-29 cells by SRB colorimetric assay; type: functional, cell-based; how it was run: as §1
[8] = tested on: MCF7; assay: Antitumor activity against human MCF7 cells by SRB colorimetric assay; type: functional, cell-based; how it was run: as §1
[9] = tested on: 786-0; assay: Antitumor activity against human 786-0 cells by SRB colorimetric assay; type: functional, cell-based; how it was run: as §1
[10] = tested on: Mus musculus; assay: Antitumor activity against mouse Ehrlich Ascitic tumor xenografted in BALB/c mouse assessed as reduction of tumor volume in paw at 30 mg/kg, ip administered every 3 days for 15 days measured on day 9 by plethysmograph analysis; type: functional, organism-based; design: dose 30 mg/kg
How it was run: (§2)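 Ehrlich tumor cells collected from ascitic fluid and counted by Trypan blue exclusion, viability above 90%. Cells diluted in 0.9% PBS to […]. Injected sub-plantar into right hind paw of Balb/C mice (20–35 g), 2.5 × 10⁶ viable cells. Compound given ip every 3 days over 15 days, vehicle 0.9% saline, 5-fluorouracil 10 mg/kg as positive control. Paw volume measured by plethysmometer every 3 days until sacrifice on day 15.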

[11] = tested on: Mus musculus; assay: Acute toxicity in BALB/c mouse at 30 mg/kg, ip; type: organism-based; design: dose 30 mg/kg, route intraperitoneal; settings: in vivo
[12] = tested on: Mus musculus; assay: Antitumor activity against mouse Ehrlich Ascitic tumor xenografted in BALB/c mouse assessed as reduction in paw edema at 30 mg/kg, ip administered every 3 days for 15 days measured on day 12 and day 15 by plethysmograph analysis; type: functional, organism-based; design: dose 30 mg/kg; how it was run: as §2
[13] = tested on: Mus musculus; assay: Antiinflammatory activity in mouse Ehrlich Ascitic tumor xenografted BALB/c mouse assessed as reduction in paw edema at 30 mg/kg, ip administered every 3 days for 15 days by plethysmograph analysis; type: functional, organism-based; design: dose 30 mg/kg; how it was run: as §2

Structure (SMILES)	Activity [1]	IC50 [2] [µM]	IC50 [3] [µM]	IC50 [4] [µM]	IC50 [5] [µM]	IC50 [6] [µM]	IC50 [7] [µM]	IC50 [8] [µM]	IC50 [9] [µM]	Activity [10]	Activity [11]	Activity [12]	Activity [13]
O=c1[nH]cc(F)c(=O)[nH]1	Active	–	–	–	–	–	–	–	–	–	–	–	–
COc1ccc(/C=N/NC(=O)c2cc3c([nH]c4ccccc43)c(-c3ccc([N+](=O)[O-])cc3)n2)cc1	–	4.58	7.54	21.4	9.69	7.54	8.92	8.19	14.1	–	–	–	–
O=C(NN=C1CCCCC1)c1cc2c([nH]c3ccccc32)c(-c2ccccc2Cl)n1	–	54.1	> 100	20.8	21.6	18.3	40.4	6.19	24.5	–	–	–	–
O=C(N/N=C/c1ccccc1)c1cc2c([nH]c3ccccc32)c(-c2cccc([N+](=O)[O-])c2)n1	–	1.93	1.24	6.14	1.19	> 100	1.93	2.61	3.76	–	–	–	–
O=C(NN=C1CCCCC1)c1cc2c([nH]c3ccccc32)c(-c2ccc(O)cc2)n1	–	13.2	10.3	13.2	7.86	7.68	10.3	8.33	15	–	–	–	–
CN(C)c1ccc(-c2nc(C(=O)NN=C3CCCC3)cc3c2[nH]c2ccccc23)cc1	–	80.9	13.4	> 100	18.8	20.4	55.6	22.6	> 100	–	–	–	–
CN(C)c1ccc(/C=N/NC(=O)c2cc3c([nH]c4ccccc43)c(-c3ccc([N+](=O)[O-])cc3)n2)cc1	–	> 100	> 100	> 100	> 100	> 100	> 100	> 100	> 100	–	–	–	–
COc1ccc(-c2nc(C(=O)N/N=C/c3ccc(N(C)C)cc3)cc3c2[nH]c2ccccc23)cc1	–	> 100	> 100	> 100	> 100	> 100	> 100	> 100	> 100	–	–	–	–
O=C(N/N=C/c1ccc([N+](=O)[O-])cc1)c1cc2c([nH]c3ccccc32)c(-c2ccc([N+](=O)[O-])cc2)n1	–	> 100	> 100	> 100	> 100	> 100	> 100	> 100	> 100	–	–	–	–
CC(C)=NNC(=O)c1cc2c([nH]c3ccccc32)c(-c2cccc([N+](=O)[O-])c2)n1	–	> 100	> 100	> 100	> 100	> 100	> 100	> 100	> 100	–	–	–	–
COc1ccc(/C=N/NC(=O)c2cc3c([nH]c4ccccc43)c(-c3ccccc3)n2)cc1	–	59.4	14.6	10	65.6	59.4	38.5	11	> 100	–	–	–	–
CN(C)c1ccc(/C=N/NC(=O)c2cc3c([nH]c4ccccc43)c(-c3cccc([N+](=O)[O-])c3)n2)cc1	Active	2.11	0.24	0.19	1.34	4.18	9.8	0.63	0.04	Active	Non-toxic	Active	Active
O=C(N/N=C/c1ccc([N+](=O)[O-])cc1)c1cc2c([nH]c3ccccc32)c(-c2cccc([N+](=O)[O-])c2)n1	–	6.76	4.26	46.7	3.27	24.8	7.34	12.8	> 100	–	–	–	–
COc1ccc(-c2nc(C(=O)N/N=C/c3ccccc3)cc3c2[nH]c2ccccc23)cc1	–	3.45	3.22	32.3	3.45	26.5	36	36	93.4	–	–	–	–
O=C(N/N=C/c1ccccc1)c1cc2c([nH]c3ccccc32)c(-c2ccccc2)n1	–	8.49	79.5	10.6	25.9	11.6	> 100	15.7	> 100	–	–	–	–
O=C(NN=C1CCCC1)c1cc2c([nH]c3ccccc32)c(-c2ccccc2Cl)n1	–	13.8	> 100	11.2	11.7	15	20.1	7.37	11.7	–	–	–	–
O=C(NN=C1CCCCC1)c1cc2c([nH]c3ccccc32)c(-c2ccccc2)n1	–	68.9	55.9	78	31.2	27.5	47.3	32.5	> 100	–	–	–	–

— ChEMBL document CHEMBL1914299, “Synthesis and antitumor activity of β-carboline 3-(substituted-carbohydrazide) derivatives” (Bioorg Med Chem, 2011)
